ChEMBL document CHEMBL1152669, “New R/S-3,4-dihydro-2,2-dimethyl-2H-1-benzopyrans as K(ATP) channel openers: modulation of the 4-position” (Bioorg Med Chem, 2009)
Activity calls are given as the source filed them. The calls are words filed in the database; no cut-off is given here.

Legend:
Rattus norvegicus [1] = species on record: Rattus norvegicus; test: Channel opening activity at KATP channel in Wistar rat pancreatic islets assessed as glucose-induced residual insulin secretion at 10 uM after 90 mins by radioimmunology
Outline: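 Islets from adult fed rats, groups of 10, preincubated 30 min at 37 °C in bicarbonate salt medium with 2.8 mM glucose, 0.5% dialyzed albumin, O2/CO2 gassed. Then incubated 90 min at 37 °C with 16.7 mM glucose plus drug. Insulin by radioimmunoassay against rat insulin standard; expressed as % of drug-free 16.7 mM glucose control; mean ± SEM (n).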

Rattus norvegicus [2] = species on record: Rattus norvegicus; test: Channel opening activity at KATP channel in Wistar rat pancreatic islets assessed as glucose-induced residual insulin secretion at 1 uM after 90 mins by radioimmunology
[3] = Channel opening activity at KATP channel in Wistar rat endothelium-denuded aortic ring assessed as relaxation of KCl-induced contraction; type: tissue-based; details: Aorta
Outline: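 Thoracic aortic rings (3–4 mm, endothelium-free) from adult fed rats, 37 °C, O2/CO2 95/5 gassed; isometric tension. After 60 min equilibration, contracted with 30 mM KCl; once stable, drug added cumulatively to maximal relaxation or 300 µM. Relaxation as % of KCl contraction; EC50 (50% inhibition of plateau) from dose–response curves; mean ± SEM (n).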

Rattus norvegicus [4] = species on record: Rattus norvegicus; test: Channel opening activity at KATP channel in Wistar rat pancreatic islets assessed as increase in rubidium outflow at 10 uM by scintillation counting
Outline: (§1)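 Groups of 100 islets from adult fed rats loaded 60 min at 37 °C with 86Rb in bicarbonate medium with 16.7 mM glucose and 0.5% albumin, washed three times, then perifused at 1.0 mL/min. Effluent collected in 1-min fractions from min 31 to 90, counted by scintillation along with final islet content. Output as fractional outflow rate (% of islet content per min). Glibenclamide 10 µM used as KATP blocker.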

Rattus norvegicus [5] = species on record: Rattus norvegicus; test: Channel opening activity at KATP channel in Wistar rat pancreatic islets assessed as increase in rubidium outflow at 10 uM by scintillation counting in presence of glibenclamide; outline: as §1

| Activity (Rattus norvegicus [1]) [%] | Activity (Rattus norvegicus [2]) [%] | EC50 [3] [nM] | Activity (Rattus norvegicus [4]) | Activity (Rattus norvegicus [5]) | SMILES |
| --- | --- | --- | --- | --- | --- |
| 13.5 | 64.3 | > 10000 |  |  | CC1(C)CC(NC(=S)Nc2cccc([N+](=O)[O-])c2)c2cc(Br)ccc2O1 (stereo unspecified) |
| 10.6 | 47.8 | > 10000 |  |  | CC1(C)CC(NC(=S)Nc2ccc(C#N)cc2)c2cc(Cl)ccc2O1 (stereo unspecified) |
| 12 | 64.7 | > 3000 |  |  | CC1(C)CC(NC(=S)Nc2ccc(C#N)cc2)c2cc(F)ccc2O1 (stereo unspecified) |
| 94.4 | 95.3 | 130 |  |  | CC1(C)Oc2ccc(C#N)cc2C(N2CCCC2=O)C1O (racemic) [CROMAKALIM] |
| 14.4 | 64.3 | > 3000 |  |  | CC1(C)CC(NC(=S)Nc2cccc([N+](=O)[O-])c2)c2cc(Cl)ccc2O1 (stereo unspecified) |
| 11.5 | 76.1 | > 3000 |  |  | CC1(C)CC(NC(=S)Nc2cccc([N+](=O)[O-])c2)c2cc(F)ccc2O1 (stereo unspecified) |
| 62.1 |  | 6600 |  |  | CC1(C)CC(NC(=S)Nc2cccnc2)c2cc(F)ccc2O1 (stereo unspecified) |
| 13.5 | 61.3 | > 10000 | Active | inactive | CC1(C)CC(NC(=S)Nc2ccc([N+](=O)[O-])cc2)c2cc(Br)ccc2O1 (stereo unspecified) |
| 16.1 | 80 | 2600 |  |  | CC1(C)CC(NC(=S)Nc2cccc(C#N)c2)c2cc(F)ccc2O1 (stereo unspecified) |
| 10.3 | 67.3 | > 10000 |  |  | CC1(C)CC(NC(=S)Nc2ccc([N+](=O)[O-])cc2)c2cc(Cl)ccc2O1 (stereo unspecified) |
| 15.8 | 66.2 | 600 |  |  | CC1(C)CC(NC(=S)Nc2cccc(C#N)c2)c2cc(Cl)ccc2O1 (stereo unspecified) |

Further lines, the molecule ahead of its results:

| SMILES | Activity (Rattus norvegicus [1]) [%] | Activity (Rattus norvegicus [2]) [%] | EC50 [3] [nM] | Activity (Rattus norvegicus [4]) | Activity (Rattus norvegicus [5]) |
| --- | --- | --- | --- | --- | --- |
| CS/C(=N\c1ccc(Cl)cc1)NC1CC(C)(C)Oc2ccc(Br)cc21 (stereo unspecified) | 40.8 | 89.4 | > 10000 |  |  |
| CC1(C)CC(NC(=S)Nc2cccnc2)c2cc(Cl)ccc2O1 (stereo unspecified) | 50.2 |  | 2800 |  |  |
| CC1(C)CC(NC(=S)Nc2cccnc2)c2cc(Br)ccc2O1 (stereo unspecified) | 44.3 |  | 3700 |  |  |
| CC1=Nc2ccc(Cl)cc2S(=O)(=O)N1 | 73.9 | 87.5 |  |  |  |
| CC1(C)CC(N/C(=N/C#N)Nc2ccc(Cl)cc2)c2cc(Br)ccc2O1 (stereo unspecified) | 42.7 | 95.8 | 11400 |  |  |
| CC1(C)CC(N/C(=N/C#N)Nc2cccc(C#N)c2)c2cc(Br)ccc2O1 (stereo unspecified) | 45.3 | 90.5 | 5200 |  |  |
| CC1(C)CC(NC(=S)Nc2ccc(C#N)cc2)c2cc(Br)ccc2O1 (stereo unspecified) | 11.7 | 57.5 | > 10000 |  |  |
| CC1(C)CC(NC(=S)Nc2ccsc2)c2cc(Cl)ccc2O1 (stereo unspecified) | 51.9 |  | > 3000 |  |  |
| CC1(C)CC(NC(=S)Nc2ccc([N+](=O)[O-])cc2)c2cc(F)ccc2O1 (stereo unspecified) | 10.7 | 74.3 | > 3000 |  |  |
| CS/C(=N\c1cccc(C#N)c1)NC1CC(C)(C)Oc2ccc(Br)cc21 (stereo unspecified) | 37.7 | 93.7 | > 30000 |  |  |
| CC1(C)CC(NC(=S)Nc2cccc(C#N)c2)c2cc(Br)ccc2O1 (stereo unspecified) | 14.2 | 65.5 | 640 |  |  |
| CC(N/C(=N\C#N)Nc1ccncc1)C(C)(C)C (racemic) [PINACIDIL ANHYDROUS] |  |  | 350 |  |  |
| CC1(C)CC(NC(=S)Nc2ccsc2)c2cc(Br)ccc2O1 (stereo unspecified) | 44 |  | > 10000 |  |  |
